The values that follow come from ChEMBL document CHEMBL4130637, “25 S-Adamantyl-23-yne-26,27-dinor-1α,25-dihydroxyvitamin D3: Synthesis, Tissue Selective Biological Activities, and X-ray Crystal Structural Analysis of Its Vitamin D Receptor Complex” (J Med Chem, 2018).

Calls of active or inactive are those of the source. No cut-off for these calls is given here.

Series [1] has as its target T1, Vitamin D3 receptor (Homo sapiens) (UniProt P11473).
T1 sequence (whole entry): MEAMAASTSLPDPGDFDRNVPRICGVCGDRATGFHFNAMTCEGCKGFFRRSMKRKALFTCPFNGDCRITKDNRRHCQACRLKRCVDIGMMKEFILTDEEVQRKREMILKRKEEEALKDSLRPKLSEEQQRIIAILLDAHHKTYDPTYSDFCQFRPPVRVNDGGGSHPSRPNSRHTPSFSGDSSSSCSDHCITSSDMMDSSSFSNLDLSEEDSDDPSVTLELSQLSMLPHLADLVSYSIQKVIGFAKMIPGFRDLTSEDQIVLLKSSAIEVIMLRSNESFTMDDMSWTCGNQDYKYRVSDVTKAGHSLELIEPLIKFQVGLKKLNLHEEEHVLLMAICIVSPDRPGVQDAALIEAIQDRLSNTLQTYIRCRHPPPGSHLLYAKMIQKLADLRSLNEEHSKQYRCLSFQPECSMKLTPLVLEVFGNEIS
As to the kind of experiment: Agonist activity at VDR in human SW480 cells assessed as increase in TRPV6 gene expression at 100 nM after 24 hrs by RT-PCR method relative to 1,25(OH)2D3. The format is cell-based. The method, boiled down: (§1)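 Cells treated with ligand at 100 nM for 24 h. mRNA of the target gene measured by reverse transcription and quantitative real-time PCR. Expression given as percentage of that induced by an equal concentration of 1,25(OH)2D3. Significance tested versus vehicle control.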

The target in series [2] is T2, Vitamin D3 receptor (Homo sapiens, UniProt P11473).
T2 sequence (P11473 whole entry): T1 sequence (whole entry)
Nature of the series: Transrepression of VP16-tagged VDR (unknown origin) expressed in HEK293 cells harboring pCMX-GAL4-NCoR and MH100(UAS) X 4tk-LUC reporter plasmid assessed as increase in NCoR recruitment by […] reporter gene based mammalian two-hybrid assay. The class given is cell-based.

Series [3] deals with T1, Vitamin D3 receptor (Homo sapiens). Nature of the series: Transactivation of VDR (unknown origin) expressed in HEK293 cells harboring TK-Spp X 3-LUC reporter plasmid after 24 hrs by luciferase reporter gene assay relative to control. The format is cell-based. The method, boiled down: (§2)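 HEK293 cells transfected with pCMX-VDR and TKSpp × 3-LUC reporter. Cells treated with vehicle or ligand at 10-14 M to 10^-8 M for 24 h, then harvested. Luciferase activity assayed alongside β-galactosidase activity.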

Series [4] has the same target. Nature of the series: Displacement of [26,27-Methyl-3H]-1,25(OH)2D3 from recombinant human GST-tagged VDR LBD (140 to 427 residues) expressed in Escherichia coli BL21 preincubated for 30 mins followed by radioligand addition measured after 20 hrs relative to 1,25(OH)2D3. The method, boiled down: (§3)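 GST-VDR fusion protein incubated with [3H]1,25(OH)2D3 plus unlabeled competitor over a range of concentrations. Values are means ± standard deviations of triplicate assays.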

For series [5] the target is unchanged. Nature of the series: Agonist activity at VDR in human SW480 cells assessed as increase in E-cadherin gene expression at 100 nM after 24 hrs by RT-PCR method relative to 1,25(OH)2D3. The class given is cell-based. The method, boiled down: as §1
For series [6] the target is unchanged. Nature of the series: Agonist activity at VDR in human MG63 cells assessed as increase in CYP24A1 gene expression at 100 nM after 24 hrs by RT-PCR method relative to 1,25(OH)2D3. The class given is cell-based. The method, boiled down:
as §1

The target is the same in series [7]. As to the kind of experiment: Agonist activity at VDR in human HaCaT cells assessed as increase in CYP24A1 gene expression at 100 nM after 24 hrs by RT-PCR method relative to 1,25(OH)2D3. The format is cell-based. Put shortly:
as §1

The nature of series [8]: Drug uptake in human MG63 cells at 1 uM after 10 mins by HPLC analysis. The format is ADME, cell-based. To be noted: mg-63, 10 min. Put shortly: (§4)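 MG63 cells cultured with compound (1 µM) in medium containing 10% FBS. Uptake sampled at 5 and 10 min, stability after 24 h of culture. Compound levels in cells and medium determined by HPLC.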
Series [9] in a line: Drug uptake in human MG63 cells at 1 uM after 5 mins by HPLC analysis. The format is ADME, cell-based. To be noted: mg-63, 5 min. Put shortly: as §4
In series [10] the target is T1, Vitamin D3 receptor (Homo sapiens). Nature of the series: Agonist activity at VDR in human SW480 cells assessed as increase in CYP24A1 gene expression at 100 nM after 24 hrs by RT-PCR method relative to 1,25(OH)2D3. The format is cell-based. Put shortly: as §1
Series [11] has the same target. Nature of the series: Agonist activity at VDR in HEK293 cells assessed as increase in CYP24A1 gene expression at 100 nM after 24 hrs by RT-PCR method relative to 1,25(OH)2D3. The format is cell-based. Put shortly:
as §1

The target is the same in series [12]. Nature of the series: Agonist activity at VDR in human U937 cells assessed as increase in CYP24A1 gene expression at 100 nM after 24 hrs by RT-PCR method relative to 1,25(OH)2D3. The class given is cell-based. The method, boiled down: as §1
The target in series [13] is T2, Vitamin D3 receptor. Nature of the series: Transactivation of VDR (unknown origin) expressed in HEK293 cells harboring TK-Spp X 3-LUC reporter plasmid after 24 hrs by luciferase reporter gene assay. The format is cell-based. The method, boiled down: as §2
The target of series [14] is T2, Vitamin D3 receptor. Nature of the series: Displacement of [26,27-Methyl-3H]-1,25(OH)2D3 from recombinant human GST-tagged VDR LBD (140 to 427 residues) expressed in Escherichia coli BL21 preincubated for 30 mins followed by radioligand addition measured after 20 hrs. The method, boiled down:
as §3

Series [15] deals with T1, Vitamin D3 receptor (Homo sapiens). Nature of the series: Transactivation of VDR (unknown origin) expressed in HEK293 cells harboring TK-Spp X 3-LUC reporter plasmid after 24 hrs by luciferase reporter gene assay relative to 1,25(OH)2D3. The class given is cell-based. Put shortly: as §2
For series [16] the target is unchanged. As to the kind of experiment: Agonist activity at VDR in human MG63 cells assessed as increase in OCN gene expression at 100 nM after 24 hrs by RT-PCR method relative to 1,25(OH)2D3. The class given is cell-based. The method, boiled down:
as §1

A short description of series [17]: Stability in human MG63 cells assessed as parent compound remaining at 1 uM after 24 hrs by HPLC analysis. To be noted: read-out: Stability. The format is ADME, cell-based, MG-63. Put shortly: as §4
The target in series [18] is T2, Vitamin D3 receptor. As to the kind of experiment: Transactivation of VP16-tagged VDR (unknown origin) expressed in HEK293 cells harboring pCMX-GAL4-RXRalpha and MH100(UAS) X 4tk-LUC reporter plasmid assessed as increase in interaction with RXRalpha by […] reporter gene based mammalian two-hybrid assay. The format is cell-based.
Series [19] addresses T2, Vitamin D3 receptor. Nature of the series: Transactivation of VP16-tagged VDR (unknown origin) expressed in HEK293 cells harboring pCMX-GAL4-SRC-1 and MH100(UAS) X 4tk-LUC reporter plasmid assessed as increase in SRC-1 recruitment by […] reporter gene based mammalian two-hybrid assay. The class given is cell-based.
The target of series [20] is T1, Vitamin D3 receptor (Homo sapiens). Nature of the series: Agonist activity at VDR in human HaCaT cells assessed as increase in CAMP gene expression at 100 nM after 24 hrs by RT-PCR method relative to 1,25(OH)2D3. The format is cell-based. Put shortly:
as §1

Series [21] has the same target. As to the kind of experiment: Agonist activity at VDR in human U937 cells assessed as increase in CAMP gene expression at 100 nM after 24 hrs by RT-PCR method relative to 1,25(OH)2D3. The format is cell-based. Put shortly:
as §1

The nature of series [22]: Drug degradation in human MG63 cells at 1 uM after 24 hrs by HPLC analysis. The format is ADME, cell-based, MG-63. To be noted: read-out: Drug degradation. The method, boiled down: as §4

For the compound `C=C1/C(=C\C=C2/CCC[C@]3(C)[C@@H]([C@H](C)CC#C[C@@H](O)C45CC6CC(CC(C6)C4)C5)CC[C@@H]23)C[C@@H](O)C[C@@H]1O`, the Activity in series [1] came out at 22%; in series [3] it was 90%; in series [5], 12%; in [6], 44%; in series [7], 7%; in [10] it was 8%. Moreover, the Activity amounted to 160% in series [11]; 54% in series [12]; 64% in [16]; 24% in [20]; 96% in [21]. Besides, the figures for the IC50 in series [2] and in [14] were 0.09 nM and 0.24 nM, respectively. Besides, the inhibition in series [4] amounted to 50%. Moreover, the Drug uptake is given as 6% in series [8] and 3.1% in series [9]. Moreover, the EC50 in [13] is 0.03 nM; in [18] it was more than 0.14 nM; in series [19], more than 1.2 nM. In addition, the Emax in series [15] was found to be 87%. The remaining at 24 h, 1 µM in [17] came to 49%.

`C=C1[C@H](O)CC(=C/C=C2\CCC[C@]3(C)[C@@H]([C@H](C)CC#C[C@@H](O)C45CC6CC(CC(C6)C4)C5)CC[C@@H]23)C[C@H]1O`: the Activity was determined as 170% in series [3]; 58% in [6]; 30% in series [7]; 50% in series [10]; 100% in series [11]; 85% in series [12]. Further, the values for the Drug uptake in series [8] and in [9] were 9.7% and 6.1%, respectively. The compound further had an Emax in [15] of 81%. The remaining at 24 h, 1 µM in series [17] was found to be 43%.

With `C=C1/C(=C\C=C2/CCC[C@]3(C)[C@@H]([C@H](C)CC#C[C@H](O)C45CC6CC(CC(C6)C4)C5)CC[C@@H]23)C[C@@H](O)C[C@@H]1O`, the IC50 turned out to be 1.75 nM in series [2] and 3.13 nM in series [14]. Further, the inhibition in series [4] amounted to 4%. Besides, the outcome in [6], in series [7], in [10], in [11], in [12] and in series [16] was Active. Moreover, the result in [21] was Active. Moreover, the Drug uptake was determined as 9.5% in [8] and 6.9% in [9]. The figures for the EC50 in series [13], in [18] and in series [19] were more than 5.69 nM, more than 1.2 nM and more than 3.2 nM, respectively. In [17], the remaining at 24 h, 1 µM came to 90%.

As to `C=C1/C(=C\C=C2/CCC[C@]3(C)[C@@H]([C@H](C)CCCC(C)(C)O)CC[C@@H]23)C[C@@H](O)C[C@@H]1O` [CALCITRIOL], the values for the Drug uptake in [8] and in series [9] were 2.3% and 3.4%, respectively. Further, in series [22], the metabolised at 24 h, 1 µM stood at 30%. In addition, in series [17], the remaining at 24 h, 1 µM amounted to 70%.
